Screening data as filed in PubChem.
In the library only some 5.9% were active in any assay of this set; here they are far more common.
KDM4C inh = inhibitors of human demethylase GASC-1 KDM4C. AID 720574. inhibition, % at 12.5 µM. actives 0.15% (n = 96,000). GST-KDM4C 2-372, H3K9me3 peptide, LANCE TR-FRET;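 active = mean replicate inhibition above about 25%, with at least 55% of replicates also reaching it, limit read from the data, passing the limit was not always enough; inconclusive = only one of those two conditions met; inactive = neither condition met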
Target sequence (Q9H3R0 2-372 limits assumed): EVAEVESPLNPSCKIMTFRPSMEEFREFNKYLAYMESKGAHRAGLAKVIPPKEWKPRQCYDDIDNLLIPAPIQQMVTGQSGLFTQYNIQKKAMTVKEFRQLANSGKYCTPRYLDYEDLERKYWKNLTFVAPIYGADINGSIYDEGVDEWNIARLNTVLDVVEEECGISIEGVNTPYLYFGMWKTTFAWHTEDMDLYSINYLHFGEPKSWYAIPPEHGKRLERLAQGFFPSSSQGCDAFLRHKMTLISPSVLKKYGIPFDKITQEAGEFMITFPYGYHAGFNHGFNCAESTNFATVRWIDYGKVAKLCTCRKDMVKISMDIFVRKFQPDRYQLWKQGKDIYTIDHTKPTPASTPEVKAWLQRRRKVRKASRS
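System – N-terminal GST-fused human GASC-1 (KDM4C) fragment, residues 2-372 · Input – enzyme final amount 10 nM · Technique – LANCE TR-FRET, Eu antibody, ULight-streptavidin, EDTA, ex 340 nm, em 618/671 nm · Medium – HEPES buffer, pH 7.5, plus ascorbate · Incubation – enzyme reaction 30 min, then detection 60 min, both room temperature · Reagent – H3K9me3 peptide with Fe(II)/2OG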
T cruzi growth-1 = blocks T. cruzi growth in NIH3T3 culture; T. cruzi beta-gal in NIH3T3, GalScreen luminescence, 90 h; AID 624255; actives 5.9% (n = 77,000); inhibition, % at 8.34 µM;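 active = mean inhibition above about 93%, with at least 55% of replicates each passing it, limit read from the data, passing the limit was not always enough; inconclusive = only one of those two conditions holds; inactive = neither condition holds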
Pf Dd2 growth = blocks growth of Plasmodium falciparum Dd2 parasites; P. falciparum Dd2 growth, SYBR Green, 72 h; stronger effect = lower value; activity change, % at 10 µM; actives 2.3% (n = 94,000); AID 1159554; in the data active = activity change below about -80%; inconclusive = no clear call, values can overlap the other calls
IDH1 R132H inh = inhibitors of human IDH1 R132H | IDH1 R132H reductase, diaphorase/resazurin fluorescence, 60 min | inhibition, % at 10 µM | actives 0.18% (n = 70,000) | AID 624101; in the data active = inhibition above about 34%; inconclusive = no clear call, values can overlap the other calls; inactive = below about 11%;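 also: 0% = DMSO and 100% = no enzyme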
Target sequence (O75874 whole entry R132H): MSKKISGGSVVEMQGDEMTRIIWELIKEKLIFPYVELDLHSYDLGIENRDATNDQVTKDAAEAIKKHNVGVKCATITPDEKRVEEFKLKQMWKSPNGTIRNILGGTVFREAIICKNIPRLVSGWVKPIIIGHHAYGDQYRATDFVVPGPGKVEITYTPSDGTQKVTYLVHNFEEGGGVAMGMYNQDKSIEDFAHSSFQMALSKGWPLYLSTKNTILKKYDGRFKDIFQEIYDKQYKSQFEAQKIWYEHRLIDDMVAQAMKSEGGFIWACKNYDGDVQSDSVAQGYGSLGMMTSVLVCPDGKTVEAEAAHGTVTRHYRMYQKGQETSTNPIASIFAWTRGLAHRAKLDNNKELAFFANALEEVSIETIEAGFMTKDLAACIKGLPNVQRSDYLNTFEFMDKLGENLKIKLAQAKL
T cruzi growth-2 = blocks T. cruzi growth in NIH3T3 host cells; actives 72% (n = 5,600); inhibition, % at 8.35 µM; shares compounds with T cruzi growth-1; T. cruzi beta-gal in NIH3T3, GalScreen luminescence, 90 h; AID 651739;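 active = mean replicate inhibition above about 95% and at least 55% of replicates individually reaching it, limit read from the data; inconclusive = only one of the two criteria is met; inactive = neither criterion is met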
T cruzi growth-3 = Trypanosoma cruzi proliferation inhibition. T. cruzi beta-gal in NIH3T3, GalScreen luminescence, 90 h. AID 651740. actives 21% (n = 5,600). shares compounds with T cruzi growth-1. inhibition, % at 2.09 µM;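 active = mean inhibition above about 95%, with at least 55% of replicates also reaching it, limit read from the data; inconclusive = meets just one of the two conditions; inactive = meets neither condition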;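 also: plate controls were neutral control median for no effect and positive control median for full effect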
3T3 cytotox = kills mouse NIH/3T3 fibroblasts | shares compounds with T cruzi growth-1 | NIH/3T3 viability, CellTiter-Glo ATP luminescence, 90 h | cytotoxicity (signal decrease), % at 8.35 µM | actives 14% (n = 5,600);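 active = mean signal decrease across replicates above about 35% based on untreated-well scatter, with enough replicates individually passing, limit read from the data; inconclusive = no rule stated though some were filed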;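 also: 0% = median of neutral control wells and 100% = median of positive control wells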
3T3 cytotox 2 = NIH/3T3 (mouse) viability loss | shares compounds with T cruzi growth-1 | NIH/3T3 viability, CellTiter-Glo ATP luminescence, 90 h | inhibition, % at 24.9 µM | actives 56% (n = 5,600) | AID 651744;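 active = mean loss of cell viability signal at or above a set limit, and enough replicates individually reaching it; inconclusive = meets only the mean limit or only the replicate share; inactive = meets neither condition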;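 also: 0% = median of neutral control wells and 100% = median of positive control wells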
* hit, by the source's call; u = inconclusive; x = no result given.

SMILES	KDM4C inh	T cruzi growth-1	Pf Dd2 growth	IDH1 R132H inh	T cruzi growth-2	T cruzi growth-3	3T3 cytotox	3T3 cytotox 2
C[C@H](CO)N1C[C@H](C)[C@H](CN(C)C(=O)C2CC2)OCc2ccccc2-c2c(n(C)c3ccccc23)C1=O	1.6	u	-22.1	-4.1	70.4	18.9	3.0	38.4*
O=C(C[C@H]1CC[C@@H]2[C@H](COC[C@@H](O)CN2C(=O)Nc2ccc(Cl)c(Cl)c2)O1)NCc1ccc(Cl)c(Cl)c1	-0.8	98.3*	-1.1	x	88.3	101.6*	31.5	106.3*
O=C(CSc1nnc(-c2ccccc2O)n1-c1ccccc1)Nc1ccc(Cl)c(C(=O)O)c1	x	x	x	0.1	x	x	x	x
COc1ccc(CN(C)C[C@H]2Oc3ccc(NS(=O)(=O)c4c(C)noc4C)cc3CC(=O)N([C@H](C)CO)C[C@@H]2C)cc1	1.1	106.0*	-28.1	2.6	82.6	50.4	2.5	14.8
CCOC(=O)c1ccc(NC(=O)Cn2cc(C#N)c3ccccc32)cc1	x	x	x	0.0	x	x	x	x
COC(=O)c1ccccc1NC(=O)c1ccc(Cl)c(S(=O)(=O)Nc2ccccc2C)c1	x	x	x	3.8	x	x	x	x
COc1ccc(NC(=O)N2CCCCN3[C@H](CO)[C@@H](c4ccc(C#CCC(C)C)cc4)[C@H]3C2)cc1	-1.4	121.9*	-68.4	x	88.3	101.3*	117.1*	105.7*
CC(C(=O)Nc1ccccc1-c1ccccc1)N(c1ccccc1)S(C)(=O)=O (stereo not drawn)	x	x	x	-0.3	x	x	x	x
COc1ccccc1S(=O)(=O)N(C)C[C@@H]1Oc2cc(/C=C/c3ccccc3)ccc2S(=O)(=O)N([C@@H](C)CO)C[C@H]1C	1.1	127.7*	u	-4.5	102.2*	106.4*	65.1*	62.1*
Cc1ccc(NC(=O)CNC(=O)c2ccc([N+](=O)[O-])cc2)cc1	x	x	x	0.0	x	x	x	x
CC(=O)c1ccc(NC(=O)CNS(=O)(=O)c2ccc(C(C)(C)C)cc2)cc1	x	x	x	-0.2	x	x	x	x
CCC(=O)N1CCCCN2[C@H](CO)[C@H](c3ccc(/C=C/c4ccccc4)cc3)[C@@H]2C1	-3.5	113.0*	20.5	x	108.4*	81.7	48.4*	45.0*
COc1cccc(C(=O)Nc2ccc3c(c2)C(=O)N(C)[C@H]2CC[C@@H](CC(=O)NCc4ccc(F)cc4)O[C@H]2CO3)c1	0.8	96.7*	-35.7	x	105.2*	16.3	51.4*	50.1*
COc1ccc(NC(=O)Nc2ccc3c(c2)C(=O)N([C@@H](C)CO)C[C@H](C)[C@@H](CN(C)Cc2ccccc2)OCCCC[C@H](C)O3)cc1	1.8	102.8*	-45.0	x	103.9*	81.2	-7.5	102.2*
C[C@H]1CN([C@@H](C)CO)S(=O)(=O)c2ccc(C#CCN(C)C)cc2O[C@@H]1CN(C)S(=O)(=O)c1cccc(F)c1	3.5	x	-44.6	0.3	x	x	x	x
C[C@@H]1CN([C@H](C)CO)C(=O)c2cc(NC(=O)Nc3ccc(C(F)(F)F)cc3)ccc2O[C@@H](C)CCCCO[C@@H]1CN(C)Cc1ccncc1	-0.3	91.9	-77.2	x	x	x	x	x
COc1cccc(NC(=O)N(C)C[C@H]2Oc3cc(C#Cc4ccc(F)cc4)ccc3S(=O)(=O)N([C@H](C)CO)C[C@@H]2C)c1	-2.1	94.4*	-66.7	x	102.1*	80.6	-10.3	5.1
CCn1c(SCC(=O)c2ccc(Cl)cc2Cl)nnc1-c1cccnc1	x	x	x	0.2	x	x	x	x
Cc1ccc(N(C(C)C(=O)Nc2ccc(I)cc2C)S(C)(=O)=O)cc1C (stereo not drawn)	x	x	x	-0.1	x	x	x	x
C[C@@H]1CCCCO[C@@H](CN(C)Cc2ccc3c(c2)OCO3)[C@H](C)CN([C@H](C)CO)C(=O)c2cc(NC(=O)Nc3ccc(C(F)(F)F)cc3)ccc2O1	-1.6	119.3*	-69.5	x	101.8*	109.8*	32.4	104.2*
C[C@@H]1CN([C@H](C)CO)C(=O)Cc2cc(NS(=O)(=O)c3ccc(Cl)cc3)ccc2O[C@H]1CN(C)Cc1ccccc1	-0.1	99.9*	2.1	0.0	109.9*	103.4*	6.9	16.2
COc1cccc(C#Cc2ccc([C@@H]3[C@@H](C#N)N(C(=O)C4CCCC4)[C@H]3CO)cc2)c1	4.1	x	-69.7	x	x	x	x	x
COc1ccc(-c2nnc(SCC(=O)Nc3cccc(SC)c3)o2)cc1	x	x	x	0.1	x	x	x	x
Cc1cc(NC(=O)CSc2nnc(-c3ccccc3Cl)n2C)ccc1Br	x	x	x	0.2	x	x	x	x
Cc1ccccc1-c1ccc([C@@H]2[C@H]3CN(C(=O)Nc4ccccc4)CCCCN3[C@H]2CO)cc1	-1.8	103.8*	-3.3	x	104.0*	93.3	29.3	104.8*
SMILES	KDM4C inh	T cruzi growth-1	Pf Dd2 growth	IDH1 R132H inh	T cruzi growth-2	T cruzi growth-3	3T3 cytotox	3T3 cytotox 2
COc1ccc(-c2ccc3c(c2)O[C@H](CN(C)C(=O)c2ccccc2F)[C@@H](C)CN([C@@H](C)CO)S3(=O)=O)cc1	-0.1	106.3*	-68.7	-0.4	104.5*	67.7	12.3	54.0*
C[C@H](CO)N1C[C@H](C)[C@@H](CN(C)C(=O)Cc2ccccc2)Oc2ncc(C#Cc3ccccc3F)cc2C1=O	-1.8	96.0*	-25.3	0.3	108.4*	65.1	5.8	94.1*
COc1ccc(NC(=O)Nc2ccc3c(c2)[C@H]2C[C@H](CC(=O)NCc4ccc5c(c4)OCO5)O[C@@H](CO)[C@H]2O3)cc1	-1.2	37.4	-6.2	0.1	x	x	x	x
Cc1ccc(C)c(NC(=O)c2ccc(OCC(=O)Nc3ccc(Cl)c(Cl)c3)cc2)c1	x	x	x	0.2	x	x	x	x
O=C(Cn1cnc2sc(-c3ccccc3)cc2c1=O)Nc1ccc(F)c(Cl)c1	x	x	x	-0.4	x	x	x	x
CC(C)CC#Cc1ccc2c(c1)O[C@@H](CN(C)C(=O)c1ccccc1F)[C@@H](C)CN([C@H](C)CO)S2(=O)=O	-1.0	99.5*	-43.9	0.5	88.9	89.6	24.4	102.7*
CC(C)CC#Cc1ccc2c(c1)O[C@H](CN(C)C(=O)C1CCC1)[C@H](C)CN([C@H](C)CO)S2(=O)=O	1.3	83.9	-37.6	0.7	x	x	x	x
C[C@@H]1CN([C@@H](C)CO)C(=O)c2cccc(NC(=O)c3ccc(-c4nccs4)cc3)c2O[C@@H]1CN(C)Cc1ccc(C(F)(F)F)cc1	-3.0	u	-78.2	0.4	110.9*	102.4*	-55.8	7.2
Cc1ccc(S(=O)(=O)Nc2ccc3c(c2)C(=O)N([C@H](C)CO)C[C@@H](C)[C@@H](CN(C)CC2CCCCC2)OCCCC[C@@H](C)O3)cc1	-0.5	u	-64.6	0.2	99.6*	101.0*	46.5*	104.0*
